Experimental data reported in paper PMC4371170 (Learning & Memory, 2015).

Experiments:
[1] = test system: other HDACs besides HDAC1, HDAC2, HDAC3, and HDAC10; assay: HDAC inhibitory potency against all 11 HDAC enzymes, remaining enzymes; assay type: biochemical; conditions: serial dilution starting at 20 μM
[2] = test system: global histone H4 acetylation; assay: Immunocytochemistry of global histone H4 acetylation in BLA and dentate gyrus; assay type: in vivo, mice; conditions: 10 mg/kg IP, 1 h after administration, qualitative
Method in brief: (§1)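 Mice received vehicle or test compound at 10 mg/kg IP (n = 2/group). They were perfused 1 h after dosing and brain tissue was processed for immunocytochemistry. Global acetyl-H3 or acetyl-H4 immunofluorescence was imaged with DAPI counterstain in the basolateral amygdala and hippocampal dentate gyrus. Assessment was qualitative, from photomicrographs of colocalization.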

C57BL/6J mice [3] = assay type: in vivo; conditions: 10 mg/kg IP after extinction training
Method in brief: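 Adult male C57BL/6J mice, 8–12 wk, group-housed 1 wk at 24°C on a 12-h light–dark cycle with food and water ad libitum, tested in the light phase. At 48 h after fear conditioning, three CS trials in a novel Context B (Plexiglas over shock bars, red light, 1% ammonium hydroxide) were averaged to assign groups (n = 12/group) matched for freezing. Extinction training followed 24 h later. Retention tests of 15 CS trials were run 24 and 48 h later, with freezing to the CS scored automatically.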

[4] = test system: global histone H3 acetylation; assay: Immunocytochemistry of global histone H3 acetylation in BLA and dentate gyrus; assay type: in vivo, mice; conditions: 10 mg/kg IP, 1 h after administration, qualitative
Method in brief: as §1

C57BL/6J mice [5] = assay: Extinction retention tests after drug without extinction training; assay type: in vivo; conditions: 10 mg/kg IP without extinction training
C57BL/6J mice [6] = assay: Open-field test; assay type: in vivo; conditions: 10 mg/kg IP
lysine 8 on H4 = conditions: site regulated by HDAC3; ref Malvaez et al. 2013; cited from earlier work
[7] = 10 mg/kg IP, mouse
HAT activity = conditions: ref Nair et al. 2001; cited from earlier work

Row | inhibition of any other HDACs [1] | brain penetrance compared with RGFP963 [7] | crossing of the blood brain barrier [7] | time of maximum brain concentration post-drug administration [7] [min] | Compound | global H4 acetylation in the BLA [2] | global acetylation of histone H4 in the dentate gyrus [2] | effect on consolidation of cued fear extinction (C57BL/6J mice [3]) | global acetylation of histone H3 in the BLA ([4]; compared with vehicle) | global acetylation of histone H3 in the dentate gyrus [4] | nonspecific effect on extinction retention (C57BL/6J mice [5]) | effect of drug on time spent in the center (C57BL/6J mice [6]; F(2,23) = 0.22, NS) | effect of drug on distance traveled (C57BL/6J mice [6]; F(2,23) = 1.06, NS) | acetylation of lysine 8 on H4 (lysine 8 on H4) | effect on HAT activity (HAT activity)
1 | did not inhibit | lower brain penetrance | able to cross the blood brain barrier | 15 | Nc1cc(F)ccc1NC(=O)/C=C/c1cnn(C/C=C/c2ccccc2)c1 [RGFP966] | Neither RGFP966 nor RGFP963 appear to alter | seem to decrease | no effect | seems to increase | seem to decrease | does not nonspecifically enhance extinction retention | No significant effect | No significant effect | enhance acetylation | 
2 |  |  |  |  | CC(/C=C/C(=O)NO)=C\[C@@H](C)C(=O)c1ccc(N(C)C)cc1 [trichostatin A] |  |  |  |  |  |  |  |  |  | inhibition of HAT activity
